From ChEMBL document CHEMBL1129933, “Tyrosine kinase inhibitors. 6. Structure-activity relationships among N- and 3-substituted 2,2'-diselenobis(1H-indoles) for inhibition of protein tyrosine kinases and comparative in vitro and in vivo studies against selected sulfur congeners” (J Med Chem, 1997)
pIC50, pKi: −log10 of the molar value.

Tests used:
[1] = target: T1, Epidermal growth factor receptor (Homo sapiens, UniProt P00533); test: Inhibition of epidermal growth factor receptor (EGFr)
[2] = system: Colon 26; test: In vivo activity against murine colon 26, percent treated/control tumor mass at 0.75 mg/kg ip dose at 4 hour intervals 3x a day for 9 days; type: functional, Mus musculus; conditions: route intraperitoneal
In short: (§1)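 Murine tumours were maintained by serial transplantation (~30 mg fragments every 2 weeks): B16 in C57BL/6 and colon 26 in BALB/c. They were tested in F1 hosts, B6C3F1 for B16 and CD2F1 for colon 26, weighing 18-22 g. Treatment was ip daily or q4h ×3 for 9 days. Weight change was the difference between mean group weights on the last and first treatment days, from life-span assays.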

[3] = system: Colon 26; test: In vivo activity against murine colon 26, weight change after 0.75 mg/kg ip dose at 4 hour intervals 3x a day for 9 days; type: functional, Mus musculus; conditions: route intraperitoneal; in short: as §1
[4] = system: Colon 26; test: In vivo activity against murine colon 26 tumor, net cell kill at 1.5 mg/kg ip dose for 9 days; type: functional, Mus musculus; conditions: route intraperitoneal
In short: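 Colon 26 was passaged in BALB/c mice; tested in CD2F1 mice (18-22 g, randomized) implanted on day 0 ip with counted cells or sc with fragments. Dosing was ip bolus, daily or q4h ×3 daily, by average cage weight. Vehicle was distilled H2O or 10% DMA in 50 mM lactic acid, pH 4.0. Net cell kill = log tumor-burden reduction between first and last treatments.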

[5] = system: B16; test: In vivo activity against murine B16 melanoma, percent treated/control tumor mass at 3.0 mg/kg ip dose for 9 days; type: functional, Mus musculus; conditions: route intraperitoneal; in short: as §1
[6] = system: C6; test: In vivo activity against C6 glioma xenograft, tumor growth delay (T-C, days) at 5 mg/kg ip dose for 9 days; conditions: route intraperitoneal
[7] = system: A-431; test: In vivo activity against human A431 epidermoid xenograft, net cell kill at 9 mg/kg administered subcutaneously for 1-27 days; type: functional; conditions: route subcutaneous
In short: (§2)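 Nude mice (NCr nu/nu), 18-22 g, randomized, implanted sc in the right axilla with serially passaged A431 tumor fragments on day 0. Dosing was by ip bolus or continuous sc Alzet miniosmotic pump infusion, by average cage weight. Vehicle was distilled H2O or 10% DMA in 50 mM lactic acid buffer, pH 4.0, depending on compound. Net cell kill = net log reduction in tumor burden between first and last treatments.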

[8] = target: T1, Epidermal growth factor receptor; test: Inhibition of epidermal growth factor receptor (EGFr) using ATP substrate
In short: (§3)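 EGFr came from membrane vesicles shed by human A431 carcinoma cells. Activity was measured as 32P-phosphate transfer from ATP into a TCA-precipitable glutamate/tyrosine (4:1) random copolymer. ATP or peptide polymer substrate was varied. Ki was obtained by nonlinear regression with Cleland's equations, comparing slope and intercept determinations to assign the inhibition type.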

[9] = system: MCF7; test: In vivo activity against human MCF-7 xenograft, weight change after 12.0 mg/kg ip dose for 5-11 days; type: functional; conditions: route intraperitoneal
In short: (§4)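 MCF-7 breast carcinoma xenografts were serially passaged in nude mice (NCr nu/nu) and implanted in randomized 18-22 g mice on day 0. Dosing was ip bolus, either daily or q4h ×3 daily, with vehicle of distilled H2O or 10% DMA in 50 mM lactic acid buffer, pH 4.0. Weight change was taken as the maximum treatment-related loss.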

[10] = system: MCF7; test: In vivo activity against human MCF-7 xenograft, tumor growth delay (T-C) at 12.0 mg/kg ip dose for 5-11 days; conditions: route intraperitoneal
[11] = target: Platelet-derived growth factor receptor beta (Mus musculus, UniProt P05622); test: Inhibition of platelet-derived growth factor receptor (PDGFr) autophosphorylation; type: functional
In short: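 Swiss 3T3 fibroblasts were treated 2 h with a range of compound concentrations, then stimulated 5 min with growth factor. Receptor tyrosine phosphorylation was assessed by cell extraction and western blotting.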

[12] = Inhibition of DNA synthesis; type: functional
In short: (§5)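 Log-phase cells were drug-treated for 2 h, then exposed for 2 h to 1 µM [methyl-3H]thymidine (DNA), [5-3H]uridine (RNA) or (S)-[4,5-3H]leucine (protein), each at 1 µCi/nmol. Cells were trypsinized into ice-cold 15% TCA, and precipitates were collected on glass-fibre filters, washed, and counted by scintillation.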

[13] = system: MCF7; test: In vivo activity against human MCF-7 xenograft, weight change after 3.0 mg/kg ip dose at 4 hour intervals 3x a day for 5-11 days; type: functional, organism-based; set-up: dose 3 mg/kg; in short: as §4
[14] = system: MCF7; test: In vivo activity against human MCF-7 xenograft, net cell kill at 3.0 mg/kg administered intraperitoneally at 4 hour intervals 3x a day for 5-11 days; type: functional; conditions: route intraperitoneal
In short: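 Nude mice (NCr nu/nu), 18-22 g, randomized and implanted on day 0 with serially passaged MCF-7 tumor (sc fragments in right axilla or ip cells). Compound was given ip bolus q4h ×3 daily, by average cage weight. Vehicle was distilled H2O or 10% DMA in 50 mM lactic acid, pH 4.0. Net cell kill = log tumor-burden reduction between first and last treatments.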

[15] = system: Colon 26; test: In vivo activity against murine colon 26, weight change after 1.5 mg/kg ip dose for 9 days; type: functional, Mus musculus; conditions: route intraperitoneal; in short: as §1
[16] = system: M5076; test: In vivo activity against murine M5076 sarcoma, weight change after 3.0 mg/kg ip dose at 4 hour intervals 3x a day for 9 days; type: functional, Mus musculus; conditions: route intraperitoneal
In short: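 M5076 sarcoma was serially transplanted in C57BL/6 mice and tested in B6C3F1 mice (18-22 g) given ip q4h ×3 daily for 9 days. Weight change was taken as the maximum treatment-related weight loss in the growth-delay assay.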

[17] = Inhibition of RNA synthesis; type: functional; in short: as §5
[18] = Inhibition of protein synthesis; type: functional; in short: as §5
[19] = system: B16; test: In vivo activity against murine B16 melanoma, net cell kill at 0.75 mg/kg administered intraperitoneally at 4 hour intervals 3x a day for 9 days; type: functional, Mus musculus; conditions: route intraperitoneal
In short: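 Tumors were passaged in C57BL/6 mice; B6C3F1 mice (18-22 g, randomized) were implanted on day 0 ip with counted tumor cells or sc with fragments. Dosing was ip bolus, daily or q4h ×3 daily, by average cage weight. Vehicle was distilled H2O or 10% DMA in 50 mM lactic acid buffer, pH 4.0. Net cell kill = log reduction in tumor burden between first and last treatments.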

[20] = system: B16; test: In vivo activity against murine B16 melanoma, weight change after 0.75 mg/kg ip dose at 4 hour intervals 3x a day for 9 days; type: functional, Mus musculus; conditions: route intraperitoneal; in short: as §1
[21] = system: M5076; test: In vivo activity against murine M5076 sarcoma, tumor growth delay (T-C) at 3.0 mg/kg ip dose at 4 hour intervals 3x a day for 9 days; conditions: route intraperitoneal
[22] = system: B16; test: In vivo activity against murine B16 melanoma, percent treated/control tumor mass at 0.75 mg/kg ip dose at 4 hour intervals 3x a day for 9 days; type: functional, Mus musculus; conditions: route intraperitoneal; in short: as §1
[23] = target: Epidermal growth factor receptor (Mus musculus) (UniProt Q01279); test: Inhibition of epidermal growth factor receptor (EGFr) autophosphorylation
[24] = system: A-431; test: In vivo activity against human A431 epidermoid xenograft, net cell kill at 10 mg/kg administered subcutaneously for 9-15 days; type: functional; conditions: route subcutaneous; in short: as §2
[25] = target: T1, Epidermal growth factor receptor; test: Inhibition of epidermal growth factor receptor (EGFr) using peptide substrate; in short: as §3

T1 sequence (P00533 whole entry): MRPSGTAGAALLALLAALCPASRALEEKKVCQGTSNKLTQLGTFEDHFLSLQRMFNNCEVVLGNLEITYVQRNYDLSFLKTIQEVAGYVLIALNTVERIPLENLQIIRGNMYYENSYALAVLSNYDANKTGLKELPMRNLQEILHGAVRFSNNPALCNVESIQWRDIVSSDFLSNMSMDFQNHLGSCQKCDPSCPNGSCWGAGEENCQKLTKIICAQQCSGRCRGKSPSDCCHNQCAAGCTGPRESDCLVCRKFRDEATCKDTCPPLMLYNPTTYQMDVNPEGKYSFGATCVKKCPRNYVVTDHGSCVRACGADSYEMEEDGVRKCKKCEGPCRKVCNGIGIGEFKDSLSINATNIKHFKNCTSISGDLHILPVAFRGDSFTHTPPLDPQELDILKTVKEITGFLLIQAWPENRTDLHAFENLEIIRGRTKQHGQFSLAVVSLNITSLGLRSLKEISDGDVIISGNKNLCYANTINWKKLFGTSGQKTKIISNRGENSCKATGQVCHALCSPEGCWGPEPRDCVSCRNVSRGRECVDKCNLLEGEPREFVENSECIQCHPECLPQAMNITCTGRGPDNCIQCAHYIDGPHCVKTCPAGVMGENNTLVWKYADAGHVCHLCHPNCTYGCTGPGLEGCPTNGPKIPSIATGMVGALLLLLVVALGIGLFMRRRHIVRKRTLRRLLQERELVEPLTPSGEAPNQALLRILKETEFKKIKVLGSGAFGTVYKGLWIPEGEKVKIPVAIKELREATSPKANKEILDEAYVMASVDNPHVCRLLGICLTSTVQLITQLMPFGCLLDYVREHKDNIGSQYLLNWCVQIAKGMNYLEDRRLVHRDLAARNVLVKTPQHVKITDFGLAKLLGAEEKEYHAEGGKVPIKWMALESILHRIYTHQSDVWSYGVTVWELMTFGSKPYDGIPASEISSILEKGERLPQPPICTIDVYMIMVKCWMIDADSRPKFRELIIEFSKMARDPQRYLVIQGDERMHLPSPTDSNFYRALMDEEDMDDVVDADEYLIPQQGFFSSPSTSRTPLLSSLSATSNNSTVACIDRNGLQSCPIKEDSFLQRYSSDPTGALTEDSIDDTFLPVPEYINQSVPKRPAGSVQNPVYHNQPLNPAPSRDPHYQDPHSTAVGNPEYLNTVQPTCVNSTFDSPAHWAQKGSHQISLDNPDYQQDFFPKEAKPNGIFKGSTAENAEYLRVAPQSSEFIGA
Chain of Epidermal growth factor receptor (Mus musculus) (Q01279 whole entry, looked up): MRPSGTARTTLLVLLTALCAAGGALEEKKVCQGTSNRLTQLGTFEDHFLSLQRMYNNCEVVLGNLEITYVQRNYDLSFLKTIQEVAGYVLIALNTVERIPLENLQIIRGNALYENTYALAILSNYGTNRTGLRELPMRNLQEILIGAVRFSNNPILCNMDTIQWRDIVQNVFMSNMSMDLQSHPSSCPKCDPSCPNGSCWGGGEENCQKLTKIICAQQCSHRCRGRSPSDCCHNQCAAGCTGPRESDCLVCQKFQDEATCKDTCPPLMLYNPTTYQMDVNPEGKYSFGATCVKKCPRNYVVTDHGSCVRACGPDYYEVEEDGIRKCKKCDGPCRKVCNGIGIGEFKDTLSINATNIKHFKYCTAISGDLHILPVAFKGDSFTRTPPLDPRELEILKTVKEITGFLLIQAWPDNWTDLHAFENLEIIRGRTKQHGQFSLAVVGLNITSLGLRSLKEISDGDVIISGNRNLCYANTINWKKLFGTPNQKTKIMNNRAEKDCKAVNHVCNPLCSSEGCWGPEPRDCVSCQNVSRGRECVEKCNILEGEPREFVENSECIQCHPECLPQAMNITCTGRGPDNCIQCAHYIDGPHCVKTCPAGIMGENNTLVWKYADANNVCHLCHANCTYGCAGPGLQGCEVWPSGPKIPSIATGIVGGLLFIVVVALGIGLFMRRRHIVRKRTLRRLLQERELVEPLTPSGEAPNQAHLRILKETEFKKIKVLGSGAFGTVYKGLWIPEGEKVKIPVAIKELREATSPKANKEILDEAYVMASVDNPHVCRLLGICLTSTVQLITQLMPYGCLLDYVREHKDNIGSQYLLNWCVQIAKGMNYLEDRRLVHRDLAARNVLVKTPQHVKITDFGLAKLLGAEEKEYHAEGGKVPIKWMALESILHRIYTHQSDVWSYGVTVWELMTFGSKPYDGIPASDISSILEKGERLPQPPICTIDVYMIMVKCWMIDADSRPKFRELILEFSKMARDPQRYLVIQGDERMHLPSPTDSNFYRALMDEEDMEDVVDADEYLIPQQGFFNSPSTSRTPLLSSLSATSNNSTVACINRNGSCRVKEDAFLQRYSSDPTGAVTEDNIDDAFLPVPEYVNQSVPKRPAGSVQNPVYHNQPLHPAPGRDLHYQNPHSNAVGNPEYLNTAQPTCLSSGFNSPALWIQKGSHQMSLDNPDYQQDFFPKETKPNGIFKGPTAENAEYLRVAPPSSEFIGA
Chain of Platelet-derived growth factor receptor beta (P05622 whole entry): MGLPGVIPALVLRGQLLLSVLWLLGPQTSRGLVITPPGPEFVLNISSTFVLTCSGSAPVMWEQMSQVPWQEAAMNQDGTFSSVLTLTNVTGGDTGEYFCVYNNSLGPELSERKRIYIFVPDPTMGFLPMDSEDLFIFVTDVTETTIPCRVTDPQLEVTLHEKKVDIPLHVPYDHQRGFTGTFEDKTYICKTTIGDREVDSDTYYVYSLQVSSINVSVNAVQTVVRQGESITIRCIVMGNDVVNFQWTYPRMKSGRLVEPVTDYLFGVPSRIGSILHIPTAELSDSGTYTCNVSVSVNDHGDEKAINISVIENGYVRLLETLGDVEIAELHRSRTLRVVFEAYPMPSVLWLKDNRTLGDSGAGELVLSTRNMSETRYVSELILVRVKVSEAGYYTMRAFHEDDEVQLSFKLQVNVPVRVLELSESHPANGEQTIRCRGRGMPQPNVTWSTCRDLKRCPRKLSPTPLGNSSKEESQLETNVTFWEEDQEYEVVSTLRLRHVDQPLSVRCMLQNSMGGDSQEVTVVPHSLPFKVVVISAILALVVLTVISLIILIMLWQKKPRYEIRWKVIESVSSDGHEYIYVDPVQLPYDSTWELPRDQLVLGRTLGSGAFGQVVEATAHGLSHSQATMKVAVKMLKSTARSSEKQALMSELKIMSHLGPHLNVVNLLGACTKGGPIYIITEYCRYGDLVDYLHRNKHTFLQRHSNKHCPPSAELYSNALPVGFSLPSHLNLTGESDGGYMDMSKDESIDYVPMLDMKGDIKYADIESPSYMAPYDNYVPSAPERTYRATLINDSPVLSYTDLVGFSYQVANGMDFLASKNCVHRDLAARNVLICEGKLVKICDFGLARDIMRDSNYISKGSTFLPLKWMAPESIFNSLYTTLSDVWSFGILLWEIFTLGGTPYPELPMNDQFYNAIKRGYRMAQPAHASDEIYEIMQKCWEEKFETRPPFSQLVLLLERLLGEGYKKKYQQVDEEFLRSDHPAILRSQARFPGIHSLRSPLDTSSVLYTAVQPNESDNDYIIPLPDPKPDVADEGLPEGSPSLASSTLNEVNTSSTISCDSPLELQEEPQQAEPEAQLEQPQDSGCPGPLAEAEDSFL

NC(Cc1c(SSc2[nH]c3ccccc3c2CC(N)C(=O)NCc2ccccc2)[nH]c2ccccc12)C(=O)NCc1ccccc1 (stereo not given)
pIC50 [1]: 5.13 | T/C [2]: 119% | Weight change [3]: 0.8 g | Net cell kill [4]: -0.3 log10 | T/C [5]: 100% | T-C [6]: 0 days | Net cell kill [7]: -0.6 log10 | pKi [8]: 4.71 | Weight change [9]: -0.4 g | T-C [10]: 0 days | pIC50 [11]: 5.21 | pIC50 [12]: 5.60 | Weight change [13]: Weight gain | Net cell kill [14]: -1.2 log10 | Weight change [15]: 1.8 g | Weight change [16]: -0.5 g | pIC50 [17]: 5.70 | pIC50 [18]: 6.22 | Net cell kill [19]: -1.3 log10 | Weight change [20]: 1.1 g | T-C [21]: 0.7 days | T/C [22]: 99% | pIC50 [23]: < 4.00 | Net cell kill [24]: -0.2 log10 | pKi [25]: 4.67
